Source: ChEMBL document CHEMBL1926589, “2-Anilinonicotinyl linked 2-aminobenzothiazoles and [1,2,4]triazolo[1,5-b] [1,2,4]benzothiadiazine conjugates as potential mitochondrial apoptotic inducers” (Bioorg Med Chem, 2011)
pIC50: −log10 of the molar value. Activity calls are given as the source filed them. No cut-off for these calls is given here.

Columns and labels:
IMR-32 = experiment: Growth inhibition of human IMR32 cells at 10 uM by sulforhodamine B assay; format: functional; settings: read-out: GI
In short: (§1)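 Single-dose 10 µM screen by sulforhodamine B assay, reported as percent inhibition of cell proliferation. Cells grown in medium with 10% heat-inactivated FBS at 37 °C, 5% CO2, and treated at about 70% confluence or in log phase. Compounds dissolved in DMSO; controls received vehicle (<0.5% v/v).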

SiHa [1] = experiment: Growth inhibition of human SiHa cells at 10 uM by sulforhodamine B assay; format: functional; settings: read-out: GI; in short: as §1
SW-620 = experiment: Growth inhibition of human SW620 cells at 10 uM by sulforhodamine B assay; format: functional; settings: read-out: GI; in short: as §1
HCT-15 = experiment: Growth inhibition of human HCT15 cells at 10 uM by sulforhodamine B assay; format: functional; settings: read-out: GI; in short: as §1
DU-145 = experiment: Growth inhibition of human DU145 cells at 10 uM by sulforhodamine B assay; format: functional; settings: read-out: GI; in short: as §1
A549 = experiment: Growth inhibition of human A549 cells at 10 uM by sulforhodamine B assay; format: functional; settings: read-out: GI; in short: as §1
HEp-2 = experiment: Growth inhibition of human Hep2 cells at 10 uM by sulforhodamine B assay; format: functional; settings: read-out: GI; in short: as §1
HL-60 [2] = experiment: Growth inhibition of human HL60 cells after 48 hrs by MTT assay; format: functional, cell-based; settings: HL-60, 48 h
SiHa [3] = experiment: Growth inhibition of human SiHa cells after 48 hrs by MTT assay; format: functional, cell-based
[4] = Therapeutic ratio of IC50 for african green monkey CV1 cells to IC50 for human HL60 cells; format: ADME, cell-based, HL-60; settings: CV1 cells and HL60 cells, read-out: Ratio IC50
HL-60 [5] = experiment: Induction of apoptosis in human HL60 cells assessed as early apoptotic cells at 1 uM after 24 hrs using Annexin V-FITC and propidium iodide staining by flow cytometry relative to control; format: functional
In short: (§2)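 HL-60 cells (1 x 10^5 per 1.5 mL) treated 24 h, washed twice in PBS and stained in binding buffer with annexin V-FITC and PI. Flow cytometry with FITC in FL-1 (530 nm) and PI in FL-2 (585 nm), using quadrant statistics: lower right taken as apoptotic, upper right as post-apoptotic necrotic. Representative of three independent experiments.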

HL-60 [6] = experiment: Induction of apoptosis in human HL60 cells assessed as non-viable necrotic cells at 1 uM after 24 hrs using Annexin V-FITC and propidium iodide staining by flow cytometry relative to control; format: functional; in short: as §2
HL-60 [7] = experiment: Induction of apoptosis in human HL60 cells assessed as late apoptotic cells at 1 uM after 24 hrs using Annexin V-FITC and propidium iodide staining by flow cytometry relative to control; format: functional; in short: as §2
HL-60 [8] = experiment: Induction of apoptosis in human HL60 cells assessed as caspase3 activation using DEVD-AFC as substrate at 1 uM after 24 hrs by fluorimetry relative to control; format: functional
In short: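 HL-60 cells (2 x 10^6) treated 24 h, washed and lysed. Caspase-3, -8 and -9 activities in lysates measured fluorometrically with a commercial caspase fluorescent assay kit. Two independent experiments, each in duplicate.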

HL-60 [9] = experiment: Induction of apoptosis in human HL60 cells assessed as DNA ladder formation at 1 uM after 24 hrs by agarose gel electrophoresis; format: functional, cell-based
In short: (§3)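 Cells treated 24 h, then 2 x 10^6 cells lysed (Triton X-100 buffer, pH 8.0) with RNase at 37 °C for 90 min and proteinase-K at 50 °C for 1 h. DNA phenol/chloroform-extracted and ethanol-precipitated, then run on 1.8% agarose at 50 V for 1.5 h in TAE. Ladders viewed under UV.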

SiHa [10] = experiment: Induction of apoptosis in human SiHa cells assessed as DNA ladder formation at 10 uM after 24 hrs by agarose gel electrophoresis; format: functional, cell-based; in short: as §3
HeLa = experiment: Induction of apoptosis in human HeLa cells assessed as DNA ladder formation at 10 uM after 24 hrs by agarose gel electrophoresis; format: functional, cell-based; in short: as §3
HL-60 [11] = experiment: Cell cycle arrest in human HL60 cells assessed as accumulation at sub-G0 phase measuring DNA damage at 1 uM after 24 hrs using propidium iodide staining by flow cytometry (reference value: 1%); format: functional
In short: (§4)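 HL-60 cells (1 x 10^5 per 1.5 mL) treated 24 h, then fixed in 70% cold ethanol at −20 °C overnight. RNase digestion (400 µg/ml) at 37 °C for 45 min, then propidium iodide (10 µg/ml) for 30 min. Flow cytometry on 10,000 events, FL2-A vs FL2-W, with doublet discrimination. Sub-G0 (hypodiploid) peak taken as apoptotic cells. Mean ± SD of three independent experiments.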

HL-60 [12] = experiment: Cell cycle arrest in human HL60 cells assessed as accumulation at G1 phase at 1 uM after 24 hrs using propidium iodide staining by flow cytometry; format: functional, cell-based; in short: as §4
HL-60 [13] = experiment: Cell cycle arrest in human HL60 cells assessed as accumulation at S phase at 1 uM after 24 hrs using propidium iodide staining by flow cytometry; format: functional, cell-based; in short: as §4
HL-60 [14] = experiment: Induction of apoptosis in human HL60 cells assessed as increase of reactive oxygen species level at 1 uM after 24 hrs using DCFH-DA fluorescent dye based flow cytometric analysis relative to control; format: functional
In short: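 HL-60 cells (1 x 10^5 per 1.5 mL) treated 24 h, then loaded with 10 µM H2DCFDA for 30 min at 37 °C. Washed twice in PBS and read in FL-1 (530 nm). Percentage of DCF-positive cells determined; mean ± SD of three experiments.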

HL-60 [15] = experiment: Induction of apoptosis in human HL60 cells assessed as decrease in mitochondrial membrane potential at 1 uM after 24 hrs using rhodamine 123 staining by flow cytometry; format: functional; set-up: scale not given: the % may be the effect or the level left
In short: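 HL-60 cells (1 x 10^5 per 1.5 mL) treated 24 h, then stained with rhodamine-123 (5 µg/mL final) for 1 h. Washed, and propidium iodide (5 µg/mL) added just before reading. FL-1 fluorescence from 10,000 events; percentage of low Rh-123 cells taken as loss of membrane potential. Mean ± SD, n=3.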

HL-60 [16] = experiment: Induction of apoptosis in human HL60 cells assessed as smoothening of surface at 1 uM after 12 hrs by scanning electron microscopy; format: functional, cell-based
In short: (§5)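 HL-60 cells at 2 x 10^5/ml in 10% FCS medium exposed to 0.5 or 1 µM for 6–48 h; DMSO vehicle controls. Cells fixed in 2.5% glutaraldehyde in 0.1 M phosphate (pH 7.2) at 4 °C for 1 h, post-fixed in 1% OsO4 and ethanol-dehydrated. Critical-point dried, gold-coated, and imaged by SEM at 40 kV.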

HL-60 [17] = experiment: Induction of apoptosis in human HL60 cells assessed as blebbing of plasma membrane at 1 uM after 12 hrs by scanning electron microscopy; format: functional, cell-based; in short: as §5
HL-60 [18] = experiment: Induction of apoptosis in human HL60 cells assessed as formation of apoptotic bodies at 1 uM after 24 hrs by scanning electron microscopy; format: functional, cell-based; in short: as §5
HL-60 [19] = experiment: Induction of apoptosis in human HL60 cells at 0.5 uM after 48 hrs by scanning electron microscopy; format: functional, cell-based; in short: as §5
PC-3 = experiment: Induction of apoptosis in human PC3 cells assessed as nuclear fragmentation at 1 uM after 24 hrs by DAPI staining-based fluorescence microscopy; format: functional, cell-based
In short: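 HL-60 or PC-3 cells treated at 1 µM for 24 h. Air-dried smears fixed in methanol at −20 °C for 20 min and stained with DAPI (1 µg/mL) for 20 min at room temperature in the dark. Mounted in 90% glycerol/PBS and examined by fluorescence microscopy for nuclear morphology.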

O=C(Nc1nc2ccc([N+](=O)[O-])cc2s1)c1cccnc1Nc1cc(F)c(F)c(F)c1
inhibition of growth at 10 µM (IMR-32): 72% | inhibition of growth at 10 µM (SiHa [1]): 70% | inhibition of growth at 10 µM (SW-620): 70% | inhibition of growth at 10 µM (HCT-15): 62% | inhibition of growth at 10 µM (DU-145): 39% | inhibition of growth at 10 µM (A549): 27% | inhibition of growth at 10 µM (HEp-2): 0% | pIC50 (HL-60 [2]): 7.10 | pIC50 (SiHa [3]): 4.44 | selectivity ratio [4]: > 1250 | Activity (HL-60 [5]): 15% | Activity (HL-60 [6]): 47% | Activity (HL-60 [7]): 8% | fold change (FC) (HL-60 [8]): 2 | Activity (HL-60 [9]): Active | Activity (SiHa [10]): inactive | Activity (HeLa): inactive | Activity (HL-60 [11]): 94% | Activity (HL-60 [12]): inactive | Activity (HL-60 [13]): inactive | Activity (HL-60 [14]): inactive | Activity (HL-60 [15]): 45% | Activity (HL-60 [16]): Active | Activity (HL-60 [17]): Active | Activity (HL-60 [18]): Active | Activity (HL-60 [19]): inactive | Activity (PC-3): Active
